# Test results: ChEMBL document CHEMBL1933048, “Inhibition of the pore-forming protein perforin by a series of aryl-substituted isobenzofuran-1(3H)-ones” (Bioorg Med Chem, 2012)
# Calls of active or inactive are those of the source. No cut-off for these calls is given here.
# Columns and labels:
# Assay type in all cases: cell-based
# [1] = molecular target: T1, Perforin-1 (Homo sapiens) (UniProt P14222); assay: Inhibition of perforin released from human KHYG-1 NK cells assessed as inhibition of perforin-mediated lysis of human K562 cells at 20 uM by [51Cr] release assay in absence of serum
# T1 sequence (whole entry): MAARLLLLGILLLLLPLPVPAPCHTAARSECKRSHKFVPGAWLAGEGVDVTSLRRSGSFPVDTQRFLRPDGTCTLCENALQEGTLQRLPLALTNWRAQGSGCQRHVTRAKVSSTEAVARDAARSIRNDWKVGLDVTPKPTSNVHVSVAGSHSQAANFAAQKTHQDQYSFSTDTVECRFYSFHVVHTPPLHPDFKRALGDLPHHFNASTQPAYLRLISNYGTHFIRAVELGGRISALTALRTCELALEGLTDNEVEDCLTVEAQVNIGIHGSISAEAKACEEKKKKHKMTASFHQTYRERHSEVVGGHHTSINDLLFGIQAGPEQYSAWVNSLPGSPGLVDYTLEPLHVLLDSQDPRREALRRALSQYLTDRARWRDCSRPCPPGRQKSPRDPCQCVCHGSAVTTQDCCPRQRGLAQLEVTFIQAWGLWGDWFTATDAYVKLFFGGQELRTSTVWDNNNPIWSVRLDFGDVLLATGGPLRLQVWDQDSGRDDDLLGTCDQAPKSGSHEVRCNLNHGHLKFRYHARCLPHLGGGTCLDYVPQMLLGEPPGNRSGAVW
# Summary of the method: (§1)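 KHYG-1 cells (4 × 10⁵/mL, RPMI + 0.1% BSA) received either BSA medium or 10% mouse serum final, then compound at 20 µM for 20 min at rt. K562 cells labelled with 75 µCi ⁵¹Cr (90 min, 37 °C) and washed were added at E:T 2:1 for 4 h at 37 °C. ⁵¹Cr release was gamma-counted. Specific lysis used spontaneous/maximum release, and inhibition was taken vs untreated control. Triplicate wells; ≥3 determinations.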
# [2] = molecular target: T1, Perforin-1 (Homo sapiens); assay: Inhibition of perforin released from human KHYG-1 NK cells assessed as inhibition of perforin-mediated lysis of human K562 cells at 20 uM by [51Cr] release assay in presence of 10% mouse serum; summary of the method: as §1
# [3] = Cytotoxicity against human KHYG-1 NK cells assessed as cell viability at 20 uM after 18 to 24 hrs by trypan blue assay; settings: read-out: Activity
# Summary of the method: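 KHYG-1 NK cells were suspended at 4 × 10⁵ cells/mL in RPMI + 0.1% BSA and treated with compound at rt for 20 min. Instead of target cells, RPMI + 0.1% BSA was added, followed by 4 h at 37 °C. Cells were washed ×3 and kept in complete medium for 18–24 h at 37 °C. Trypan blue viable/total counts gave % viability vs a DMSO control. Values are the mean of ≥3 determinations.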
# [4] = molecular target: Pneumolysin (Streptococcus pneumoniae serotype 4 (strain ATCC BAA-334 / TIGR4)) (UniProt P0C2J9); assay: Inhibition of Streptococcus pneumoniae pneumolysin-mediated lysis of Jurkat cells assessed as [51Cr] release at 20 uM […] for 30 mins followed by incubation with [51Cr]-labeled Jurkat cells by gamma counting
# Summary of the method: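 Single 20 µM concentration, preincubated 30 min with pneumolysin in place of perforin, with DMSO as negative control. Jurkat cells were labelled 1 h with 100 µCi ⁵¹Cr, washed three times, and resuspended at 1 × 10⁵ cells/mL in RPMI with 0.1% BSA. Labelled cells were then added for 4 h at 37 °C, and supernatant radioactivity was gamma-counted.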
# [5] = molecular target: T1, Perforin-1 (Homo sapiens); assay: Inhibition of recombinant perforin-mediated lysis of Jurkat cells assessed as [51Cr] release at 20 uM preincubated with perforin for 30 mins followed by incubation with [51Cr]-labeled Jurkat cells by gamma counting
# Summary of the method: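 Compound at 20 µM was preincubated with recombinant perforin for 30 min, with DMSO as negative control. Jurkat cells were labelled with 100 µCi ⁵¹Cr for 1 h, washed ×3 and used at 1 × 10⁵/mL in RPMI + 0.1% BSA. They were added and incubated for 4 h at 37 °C. Supernatant radioactivity was measured by gamma counting. Triplicate points.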
# Chain of Pneumolysin (Streptococcus pneumoniae serotype 4 (strain ATCC BAA-334 / TIGR4)) (P0C2J9 whole entry): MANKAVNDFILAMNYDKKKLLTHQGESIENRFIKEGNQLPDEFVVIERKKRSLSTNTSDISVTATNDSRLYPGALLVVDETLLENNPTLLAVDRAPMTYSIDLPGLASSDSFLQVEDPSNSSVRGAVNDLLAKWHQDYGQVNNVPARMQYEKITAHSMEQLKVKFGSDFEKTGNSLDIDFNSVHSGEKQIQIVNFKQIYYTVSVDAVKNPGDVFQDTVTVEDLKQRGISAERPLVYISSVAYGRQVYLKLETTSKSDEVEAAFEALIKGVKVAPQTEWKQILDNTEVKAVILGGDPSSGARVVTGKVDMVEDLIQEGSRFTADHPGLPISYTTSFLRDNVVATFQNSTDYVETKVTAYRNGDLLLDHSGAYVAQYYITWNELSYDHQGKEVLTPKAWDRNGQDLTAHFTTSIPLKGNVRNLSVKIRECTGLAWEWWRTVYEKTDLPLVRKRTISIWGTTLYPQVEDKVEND
Compound,inhibition [1],inhibition [2],viability at 20 µM [3],inhibition [4],inhibition [5]
O=C1NC(=S)N/C1=C/c1cc2cc(-c3ccc4c(c3)COC4=O)ccc2[nH]1,91%,83%,23.2%,–,–
O=C1NC(=S)N/C1=C/c1cc(-c2ccc3c(c2)COC3=O)no1,41%,23%,63%,–,–
O=C1NC(=S)NC(=O)C1=Cc1ccc(-c2ccc3c(c2)COC3=O)s1,91%,73%,38%,–,–
O=C1NC(=S)N/C1=C/c1ccc(-c2ccc3c(c2)COC3=O)cn1,37%,20%,92%,–,–
O=C1NC(=S)N/C1=C/c1ccc(-c2ccc3c(c2)COC3=O)o1,74%,23%,66%,inactive,Active
Cc1cc2c(c(=S)[nH]1)C(=O)OC2=Cc1csc2ccccc12,41%,10.3%,77%,–,–
O=C1NC(=S)N/C1=C/c1cc2ccc(-c3ccc4c(c3)COC4=O)cc2[nH]1,100%,100%,10%,–,–
O=C1NC(=S)N/C1=C/c1nc(-c2ccc3c(c2)COC3=O)cs1,30%,13%,91%,–,–
O=C1NC(=S)N/C1=C/c1ccc2cc(-c3ccc4c(c3)COC4=O)ccc2n1,60%,35%,48.5%,–,–
O=C1NC(=S)N/C1=C/c1ccc(-c2ccc3c(c2)COC3=O)s1,53%,38.9%,88%,–,–
O=C1NC(=O)C(=Cc2ccc(-c3ccc4c(c3)COC4=O)s2)C(=O)N1,52%,10%,77.6%,–,–
O=C1NC(=S)N/C1=C/c1cnc(-c2ccc3c(c2)COC3=O)s1,45%,27%,68%,–,–
O=C1NC(=S)N/C1=C/c1ccc2ccc(-c3ccc4c(c3)COC4=O)cc2n1,52%,38%,59%,–,–
O=C1NC(=S)N/C1=C/c1cc2ccc(-c3ccc4c(c3)COC4=O)cc2s1,46%,25%,19.7%,–,–
O=C1NC(=O)/C(=C\c2ccc(-c3ccc4c(c3)COC4=O)s2)S1,36%,12%,19%,–,–
O=C1NC(=S)N/C1=C/c1cc2cc(-c3ccc4c(c3)COC4=O)ccc2s1,51%,17%,27%,–,–
O=C1NC(=S)N/C1=C/c1ccc(-c2ccc3c(c2)COC3=O)cc1,28%,30%,59%,–,–
O=C1NC(=S)N/C1=C/c1cc(-c2ccc3c(c2)COC3=O)ns1,45%,26%,57%,–,–
O=C1NC(=S)N/C1=C/c1cc2cc(-c3ccc4c(c3)COC4=O)ccc2o1,61%,35%,29.9%,–,–
O=C1NC(=O)/C(=C\c2ccc(-c3ccc4c(c3)COC4=O)s2)N1,54%,64%,91.5%,–,–
O=C1NC(=S)N/C1=C/c1csc(-c2ccc3c(c2)COC3=O)n1,11%,2%,25%,–,–
O=C1NC(=S)N/C1=C/c1cc(-c2ccc3c(c2)COC3=O)cs1,49%,42%,55%,–,–
